Laboratory results published in paper PMC12065821 (Scientific Reports, 2025).
Where a SMILES comes first, the peptide text is derived from it. Bridges are numbered along the chain shown (N, C = ends). [ ]: non-standard residue; d: D form. The star is where a group is joined. X1 = CC[C@H](C)CCCCC(=O)*; Dab = NCC[C@H](N)C(=O)O

Experiments:
[1] = cited from earlier work
[2] = PK-TD model, PK component; format: in vivo; conditions: rats, one-compartment PK-TD model, mean ± SD
Summary of the method: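 Plasma prodrug and formed colistin/colistin B concentrations after i.p. dosing were fitted by a compartmental model. The final model used one compartment each for prodrug and formed drug, a conversion rate constant, and linear first-order total clearance from both. Fit was judged by R², AIC, BIC and visual inspection. Estimates are mean ± SD.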

[3] = system: rats; test: Regression of kidney colistin/colistin B concentrations against CR, BUN, SQS; format: in vivo; conditions: 95% CI
[4] = Plasma PK of CMS/CMS-E2 and formed colistin/colistin B; format: in vivo, rats; conditions: rat plasma, LC-MS/MS, NCA, mean ± SD
Summary of the method: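 Male Sprague-Dawley rats were dosed once i.p. in saline, and serial jugular-vein blood was taken before and after dosing. Blood was heparinised (1%), spun at 4,982 × g for 10 min at 4 °C, and plasma stored at −70 °C. Plasma (40 µL) went through WCX solid-phase extraction with polymyxin B1 internal standard, then LC-MS/MS. Prodrug was total (acid-hydrolysed) minus free analyte. […] Values are mean ± SD, compared by Wilcoxon rank sum.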

[5] = Kidney PK of CMS/CMS-E2 and formed colistin/colistin B; format: in vivo, rats; conditions: for Kp: kidney (cortex) / plasma, colistin/colistin B; for AUC0-inf formed colistin/colistin B in kidneys / Tmax formed colistin/colistin B in kidneys / t1/2 formed colistin/colistin B in kidneys / Cmax formed colistin/colistin B in kidneys / AUC0-inf CMS/CMS-E2 in kidneys / Tmax CMS/CMS-E2 in kidneys / t1/2 CMS/CMS-E2 in kidneys / Cmax CMS/CMS-E2 in kidneys: rat kidney cortex, LC-MS/MS; for AUC0-inf formed colistin/colistin B in kidneys / Tmax formed colistin/colistin B in kidneys / t1/2 formed colistin/colistin B in kidneys / AUC0-inf CMS/CMS-E2 in kidneys / Tmax CMS/CMS-E2 in kidneys / t1/2 CMS/CMS-E2 in kidneys: NCA; for Cmax formed colistin/colistin B in kidneys / Cmax CMS/CMS-E2 in kidneys: mean ± SD
Summary of the method: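 Male Sprague-Dawley rats (300 ± 15 g) got one i.p. dose in saline. At each sampling time rats were anaesthetised with tiletamine-zolazepam (40 mg/kg) and killed, and the left kidney was frozen at −70 °C. Kidney cortex was homogenised in saline (1:10 m/v, 1% BSA). Samples went through WCX solid-phase extraction with polymyxin B1 internal standard, then LC-MS/MS. Prodrug was calculated as total (after […] sulfuric acid hydrolysis) minus free colistin/colistin B. Parameters came from non-compartmental analysis.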

[6] = system: patients; conditions: plasma colistin; cited from earlier work
[7] = rats; CMS and formed colistin; cited from earlier work
[8] = system: rats; test: Renal histological examination; format: in vivo; conditions: rat kidney; for maximal SQS: mean ± SD, SD
[9] = system: rats; test: PK-TD model, TD component; format: in vivo; conditions: i.p., mean ± SD
Summary of the method: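 Plasma creatinine and BUN time courses were linked to plasma colistin/colistin B through an indirect hypothetical effect compartment. K_e is the rate constant from the central to the effect compartment. The effect was linear: E = E₀ + S·C_e, with E₀ the pre-dose baseline. T_lag was calculated as 1/K_e. Fit was judged by R², AIC, BIC and visual inspection. Parameters are mean ± SD.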

[10] = system: rats; test: Maximal tolerability dose; format: in vivo; conditions: intraperitoneal
[11] = system: rats; test: Kidney injury biomarkers: plasma CR and BUN; format: in vivo; conditions: rat plasma, mean ± SD
Summary of the method: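 Rats (male Sprague-Dawley) received one i.p. injection in saline, with a saline control group. Plasma came from serial heparinised jugular-vein samples, plus blood taken at sacrifice in a second cohort. Creatinine and blood urea nitrogen were measured on an automatic biochemical analyser. Peak levels and times to peak were taken from the time profiles and given as mean ± SD.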

[12] = single i.p. CMS or CMS-E2 20 mg/kg CBA
[13] = single i.p. CMS or CMS-E2 20 mg/kg CBA, SD
[14] = rats, single i.p. CMS or CMS-E2 20 mg/kg CBA
[15] = single i.p. CMS-E2 40 mg/kg CBA

For `CC[C@H](C)CCCCC(=O)N[C@@H](CCN)C(=O)N[C@H](C(=O)N[C@@H](CCN)C(=O)N[C@H]1CCNC(=O)[C@H]([C@@H](C)O)NC(=O)[C@H](CCN)NC(=O)[C@H](CCN)NC(=O)[C@H](CC(C)C)NC(=O)[C@@H](CC(C)C)NC(=O)[C@H](CCN)NC1=O)[C@@H](C)O` [colistin, Colistin] (X1-[Dab]T[Dab][Dab][Dab][dL]L[Dab][Dab]T; lactam 4-C), the “fraction undergoing glomerular filtration into the tubular lumen” value [1] is listed as 18%, the “CLcolistin/colistin B (total body clearance)” value ([2]; single i.p. CMS 10 mg/kg CBA) is listed as 2.57 ± 0.420 mL/min/kg and the “regression coefficient between kidney concentration and SQS” value ([3]; ordered logistic regression) is listed as 0.10. For the same compound, the “regression coefficient between kidney concentration and contemporaneous BUN” value ([3]; simple linear regression) was 0.27, the “regression coefficient between kidney concentration and contemporaneous CR” value ([3]; simple linear regression) was 0.74 and the “AUC0-inf formed colistin/colistin B in plasma” value ([4]; single i.p. CMS 10 mg/kg CBA) was 2050 ± 371 ng·h/mL. The “Cmax formed colistin/colistin B in plasma” value ([4]; single i.p. CMS 10 mg/kg CBA) was 764 ± 123 ng/mL, the “Tmax formed colistin/colistin B in plasma” value ([4]; single i.p. CMS 10 mg/kg CBA) was 2.00 ± 0.00 h and the “t1/2 formed colistin/colistin B in plasma” value ([4]; single i.p. CMS 10 mg/kg CBA) was 0.74 ± 0.0768 h. The “AUC0-inf formed colistin/colistin B in plasma” value [4, 12] was 23100 ± 7460 ng·h/mL, the “Cmax formed colistin/colistin B in plasma” value [4, 12] was 3990 ± 1520 ng/mL and the “Tmax formed colistin/colistin B in plasma” value [4, 12] was 3.55 ± 0.891 h. The “t1/2 formed colistin/colistin B in plasma” value [4, 12] was 1.88 ± 0.672 h, the Kp ([5]; male, Sprague-Dawley, rat, ip, 10 mg/kg CBA, Kidney/plasma ratio of AUC0-inf, rats, single i.p. CMS 10 mg/kg CBA) was 31.6 and the Kp ([5]; male, Sprague-Dawley, rat, ip, 10 mg/kg CBA, Kidney/plasma ratio of Cmax, rats, single i.p. CMS 10 mg/kg CBA) was 13.7. The Kp ([5]; male, Sprague-Dawley, rat, ip, 20 mg/kg CBA, Kidney/plasma ratio of AUC0-inf, rats, single i.p. CMS or CMS-E2 20 mg/kg CBA) was 26.1, the tissue level at time at 8 h ([5]; male, Sprague-Dawley, rat, kidney cortex, ip, 10 mg/kg CBA, SD) was 3550 ± 594 ng/g and the tissue level at time at 24 h ([5]; male, Sprague-Dawley, rat, kidney cortex, ip, 20 mg/kg CBA, SD) was 5970 ± 1850 ng/g. The “AUC0-inf formed colistin/colistin B in kidneys” value ([5]; single i.p. CMS 10 mg/kg CBA) was 64.7 µg·h/g, the “Tmax formed colistin/colistin B in kidneys” value ([5]; single i.p. CMS 10 mg/kg CBA) was 2 h and the “t1/2 formed colistin/colistin B in kidneys” value ([5]; single i.p. CMS 10 mg/kg CBA) was 1.21 h. For the same compound, the “Cmax formed colistin/colistin B in kidneys” value ([5]; single i.p. CMS 10 mg/kg CBA, SD) was 10.4 ± 3.13 µg/g, the “AUC0-inf formed colistin/colistin B in kidneys” value ([5]; single i.p. CMS 20 mg/kg CBA) was 603 µg·h/g and the “t1/2 formed colistin/colistin B in kidneys” value ([5]; single i.p. CMS 20 mg/kg CBA) was 6.23 h. For the same compound, the “Tmax formed colistin/colistin B in kidneys” value [5, 12] was 6 h, the “Cmax formed colistin/colistin B in kidneys” value [5, 13] was 53.6 ± 11.0 µg/g and the “Kidney/plasma ratio of Cmax, colistin/colistin B” value [5, 14] was 12.7. The “steady-state trough concentration associated with increased nephrotoxicity” value [6] was greater than 2.2 mg/L and the “t1/2 in prior reports” value [7] was 0.533 to 1.8 h.
In the case of Colistin B methanesulphonate [CMS-E2], the “CLCMS/CMS-E2 (total body clearance)” value [2, 15] is reported as 3.20 ± 1.74 mL/min/kg, the “Ka CMS/CMS-E2 (absorption rate)” value [2, 15] is reported as 0.673 ± 0.208 h⁻¹ and the “V (volume of distribution)” value [2, 15] is reported as 0.291 ± 0.105 L/kg. For the same compound, the “histological lesions during the first 2 h” value ([8]; PAS stain, single i.p. CMS or CMS-E2 20 mg/kg CBA) was “No obvious histological lesion”, the “maximal SQS” value [8, 12] was 0.667 ± 0.577 and the “histological damage at time points other than 4 h” value ([8]; single i.p. CMS-E2 20 mg/kg CBA) was “no obvious damage was observed”. For the same compound, the “recovery of histological damage at 24 h” value [8, 15] was “all damage was completely recovered”, the “maximal SQS” value [8, 15] was 2.33 ± 1.16 and the “AUC0-inf CMS/CMS-E2 in plasma” value [4, 12] was 37200 ± 10500 ng·h/mL. For the same compound, the “CL/F CMS/CMS-E2” value [4, 12] was 9.90 ± 3.34 mL/min/kg, the “Cmax CMS/CMS-E2 in plasma” value [4, 12] was 19100 ± 4500 ng/mL and the “Tmax CMS/CMS-E2 in plasma” value [4, 12] was 0.500 ± 0.00 h. For the same compound, the “Vd/F CMS/CMS-E2” value [4, 12] was 0.464 ± 0.108 L/kg, the “t1/2 CMS/CMS-E2 in plasma” value [4, 12] was 0.573 ± 0.16 h and the “AUC0-inf CMS/CMS-E2 in plasma” value [4, 15] was 226000 ± 125000 ng·h/mL. The “CL/F CMS/CMS-E2” value [4, 15] was 4.18 ± 2.56 mL/min/kg, the “Cmax CMS/CMS-E2 in plasma” value [4, 15] was 50900 ± 23500 ng/mL and the “Tmax CMS/CMS-E2 in plasma” value [4, 15] was 1.75 ± 0.433 h. For the same compound, the “Vd/F CMS/CMS-E2” value [4, 15] was 0.497 ± 0.278 L/kg, the “t1/2 CMS/CMS-E2 in plasma” value [4, 15] was 1.57 ± 0.522 h and the “AUC0-inf CMS/CMS-E2 in kidneys” value [5, 12] was 289 µg·h/g. The “Tmax CMS/CMS-E2 in kidneys” value [5, 12] was 2 h, the “t1/2 CMS/CMS-E2 in kidneys” value [5, 12] was 0.56 h and the “Cmax CMS/CMS-E2 in kidneys” value [5, 13] was 105 ± 25.3 µg/g. The “AUC0-inf CMS/CMS-E2 in kidneys” value [5, 15] was 2496 µg·h/g, the “Tmax CMS/CMS-E2 in kidneys” value [5, 15] was 4 h and the “t1/2 CMS/CMS-E2 in kidneys” value [5, 15] was 2.02 h. The “Cmax CMS/CMS-E2 in kidneys” value ([5]; single i.p. CMS-E2 40 mg/kg CBA, SD) was 379 ± 85.5 µg/g, the “Kidney/plasma ratio of Cmax, CMS/CMS-E2” value [5, 14] was 5.50 and the “Kidney/plasma ratio of Cmax, CMS/CMS-E2” value ([5]; rats, single i.p. CMS-E2 40 mg/kg CBA) was 7.44. The “S (slope between colistin/colistin B concentration in effect compartment and CR)” value ([9]; E = E0 + S·Ce) was 13.0 ± 3.52 mmol/g, the “Ke (rate from colistin/colistin B central compartment to effect compartment), BUN” value ([9]; indirect link PK-TD model, effect = BUN) was 0.182 ± 0.164 h⁻¹ and the “Ke (rate from colistin/colistin B central compartment to effect compartment), CR” value ([9]; indirect link PK-TD model, effect = plasma CR) was 0.814 ± 0.524 h⁻¹. For the same compound, the “Tlag (lag time), BUN” value ([9]; reciprocal of Ke, effect = BUN) was 11.9 ± 9.46 h, the “Tlag (lag time), CR” value ([9]; reciprocal of Ke, effect = plasma CR) was 1.83 ± 1.05 h and the maximal tolerability dose [10] was 40 mg/kg CBA. For the same compound, the “peak BUN level” value [11, 12] was 12.4 ± 5.21 mmol/L, the “peak CR level” value [11, 12] was 33.4 ± 3.44 µmol/L and the “time of peak BUN” value [11, 12] was 6.00 ± 0.00 h. The “time of peak CR level” value [11, 12] was 4.67 ± 1.89 h, the “peak BUN level” value [11, 15] was 23.0 ± 5.59 mmol/L and the “peak CR level” value [11, 15] was 104 ± 40.4 µmol/L. For the same compound, the “time of peak BUN” value [11, 15] was 11.1 ± 3.00 h and the “time of peak CR level” value [11, 15] was 8.86 ± 3.18 h.
